{
  "source": "ChEMBL document CHEMBL4689842",
  "about": "“EUbOPEN Chemogenomics Library wave 1” (2021)",
  "format_in_all_cases": "toxicity, cell-based",
  "key": {"Fibroblast": {"test_system": "Fibroblast", "assay": "Multiplex assay against human fibroblast", "how_it_was_run": "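Live cells carried four stains from seeding: Hoechst33342, BioTracker Green Microtubule Cytoskeleton Dye, MitoTracker Red and Annexin V Alexa Fluor 680. They were imaged on a CQ1 microscope at 37°C and 5% CO2 after compound addition. Using CellPathfinder machine-learning gating, cells were split into Hoechst high-intensity objects or normal cells, normal cells into healthy, pyknosed or fragmented nuclei, and pyknosed cells into mitotic or apoptotic; tubulin, mitochondrial-mass and membrane-permeability phenotypes are per cents of healthy-nucleus cells.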"}, "HEK-293T": {"test_system": "HEK-293T", "assay": "Incucyte cell viability with HEK293T; further: filed as whole numbers so only -1 and 0 and 1 occur", "conditions": "human, 10 µM, compound concentration 10 uM"}, "U2OS": {"test_system": "U2OS", "assay": "Incucyte cell viability with U2OS; further: filed as whole numbers so only -1 and 0 and 1 occur", "conditions": "human, 10 µM, compound concentration 10 uM"}, "[1]": {"conditions": "12 h, 1 µM, compound concentration 1 uM, replicate 1"}, "[2]": {"conditions": "12 h, 1 µM, compound concentration 1 uM, replicate 2"}, "[3]": {"conditions": "12 h, 10 µM, compound concentration 10 uM, replicate 1"}, "[4]": {"conditions": "12 h, 10 µM, compound concentration 10 uM, replicate 2"}, "[5]": {"conditions": "24 h, 1 µM, compound concentration 1 uM, replicate 1"}, "[6]": {"conditions": "24 h, 1 µM, compound concentration 1 uM, replicate 2"}, "[7]": {"conditions": "24 h, 10 µM, compound concentration 10 uM, replicate 1"}, "[8]": {"conditions": "24 h, 10 µM, compound concentration 10 uM, replicate 2"}, "[9]": {"conditions": "18 h, replicate number 1, timepoint 18 hours"}, "[10]": {"conditions": "24 h, replicate number 1, timepoint 24 hours"}},
  "data": [
    {"smiles": "NC(=O)c1ccc2nc(-c3ccc(C4(N)CCC4)cc3)c(-c3ccccc3)n2n1", "note": "[BAY-1125976]", "values": [
      {"measurement": "Population Apoptotic (%)", "setting": "Fibroblast; [1]", "result": 72, "unit": "%"},
      {"measurement": "Population Fragmented Nuclei (%)", "setting": "Fibroblast; [1]", "result": 53, "unit": "%"},
      {"measurement": "Population Healthy Nuclei (%)", "setting": "Fibroblast; [1]", "result": 33, "unit": "%"},
      {"measurement": "Population Hoechst High Intensity Objects (%)", "setting": "Fibroblast; [1]", "result": 38, "unit": "%"},
      {"measurement": "Population Mitochondria Different-Phenotype (%)", "setting": "Fibroblast; [1]", "result": 0, "unit": "%"},
      {"measurement": "Population Mitotic Cells (%)", "setting": "Fibroblast; [1]", "result": 27, "unit": "%"},
      {"measurement": "Population Normal (%)", "setting": "Fibroblast; [1]", "result": 61, "unit": "%"},
      {"measurement": "Population Pyknosed Nuclei (%)", "setting": "Fibroblast; [1]", "result": 13, "unit": "%"},
      {"measurement": "Population Tubulin-Different-Phenotype (%)", "setting": "Fibroblast; [1]", "result": 29, "unit": "%"},
      {"measurement": "Total Cell Count", "setting": "Fibroblast; [1]", "result": 587},
      {"measurement": "Population Apoptotic (%)", "setting": "Fibroblast; [2]", "result": 87, "unit": "%"},
      {"measurement": "Population Fragmented Nuclei (%)", "setting": "Fibroblast; [2]", "result": 56, "unit": "%"},
      {"measurement": "Population Healthy Nuclei (%)", "setting": "Fibroblast; [2]", "result": 31, "unit": "%"},
      {"measurement": "Population Hoechst High Intensity Objects (%)", "setting": "Fibroblast; [2]", "result": 51, "unit": "%"},
      {"measurement": "Population Mitochondria Different-Phenotype (%)", "setting": "Fibroblast; [2]", "result": 15, "unit": "%"},
      {"measurement": "Population Mitotic Cells (%)", "setting": "Fibroblast; [2]", "result": 12, "unit": "%"},
      {"measurement": "Population Normal (%)", "setting": "Fibroblast; [2]", "result": 48, "unit": "%"},
      {"measurement": "Population Pyknosed Nuclei (%)", "setting": "Fibroblast; [2]", "result": 12, "unit": "%"},
      {"measurement": "Population Tubulin-Different-Phenotype (%)", "setting": "Fibroblast; [2]", "result": 25, "unit": "%"},
      {"measurement": "Total Cell Count", "setting": "Fibroblast; [2]", "result": 131},
      {"measurement": "Population Apoptotic (%)", "setting": "Fibroblast; [3]", "result": 59, "unit": "%"},
      {"measurement": "Population Fragmented Nuclei (%)", "setting": "Fibroblast; [3]", "result": 27, "unit": "%"},
      {"measurement": "Population Healthy Nuclei (%)", "setting": "Fibroblast; [3]", "result": 51, "unit": "%"},
      {"measurement": "Population Hoechst High Intensity Objects (%)", "setting": "Fibroblast; [3]", "result": 13, "unit": "%"},
      {"measurement": "Population Mitochondria Different-Phenotype (%)", "setting": "Fibroblast; [3]", "result": 3, "unit": "%"},
      {"measurement": "Population Mitotic Cells (%)", "setting": "Fibroblast; [3]", "result": 40, "unit": "%"},
      {"measurement": "Population Normal (%)", "setting": "Fibroblast; [3]", "result": 86, "unit": "%"},
      {"measurement": "Population Pyknosed Nuclei (%)", "setting": "Fibroblast; [3]", "result": 20, "unit": "%"},
      {"measurement": "Population Tubulin-Different-Phenotype (%)", "setting": "Fibroblast; [3]", "result": 2, "unit": "%"},
      {"measurement": "Total Cell Count", "setting": "Fibroblast; [3]", "result": 208},
      {"measurement": "Population Apoptotic (%)", "setting": "Fibroblast; [4]", "result": 20, "unit": "%"},
      {"measurement": "Population Fragmented Nuclei (%)", "setting": "Fibroblast; [4]", "result": 54, "unit": "%"},
      {"measurement": "Population Healthy Nuclei (%)", "setting": "Fibroblast; [4]", "result": 36, "unit": "%"},
      {"measurement": "Population Hoechst High Intensity Objects (%)", "setting": "Fibroblast; [4]", "result": 40, "unit": "%"},
      {"measurement": "Population Mitochondria Different-Phenotype (%)", "setting": "Fibroblast; [4]", "result": 0, "unit": "%"},
      {"measurement": "Population Mitotic Cells (%)", "setting": "Fibroblast; [4]", "result": 80, "unit": "%"},
      {"measurement": "Population Normal (%)", "setting": "Fibroblast; [4]", "result": 59, "unit": "%"},
      {"measurement": "Population Pyknosed Nuclei (%)", "setting": "Fibroblast; [4]", "result": 10, "unit": "%"},
      {"measurement": "Population Tubulin-Different-Phenotype (%)", "setting": "Fibroblast; [4]", "result": 5, "unit": "%"},
      {"measurement": "Total Cell Count", "setting": "Fibroblast; [4]", "result": 84},
      {"measurement": "Population Apoptotic (%)", "setting": "Fibroblast; [5]", "result": 78, "unit": "%"},
      {"measurement": "Population Fragmented Nuclei (%)", "setting": "Fibroblast; [5]", "result": 53, "unit": "%"},
      {"measurement": "Population Healthy Nuclei (%)", "setting": "Fibroblast; [5]", "result": 36, "unit": "%"},
      {"measurement": "Population Hoechst High Intensity Objects (%)", "setting": "Fibroblast; [5]", "result": 41, "unit": "%"},
      {"measurement": "Population Mitochondria Different-Phenotype (%)", "setting": "Fibroblast; [5]", "result": 2, "unit": "%"},
      {"measurement": "Population Mitotic Cells (%)", "setting": "Fibroblast; [5]", "result": 21, "unit": "%"},
      {"measurement": "Population Normal (%)", "setting": "Fibroblast; [5]", "result": 58, "unit": "%"},
      {"measurement": "Population Pyknosed Nuclei (%)", "setting": "Fibroblast; [5]", "result": 10, "unit": "%"},
      {"measurement": "Population Tubulin-Different-Phenotype (%)", "setting": "Fibroblast; [5]", "result": 20, "unit": "%"},
      {"measurement": "Total Cell Count", "setting": "Fibroblast; [5]", "result": 564},
      {"measurement": "Population Apoptotic (%)", "setting": "Fibroblast; [6]", "result": 63, "unit": "%"},
      {"measurement": "Population Fragmented Nuclei (%)", "setting": "Fibroblast; [6]", "result": 63, "unit": "%"},
      {"measurement": "Population Healthy Nuclei (%)", "setting": "Fibroblast; [6]", "result": 22, "unit": "%"},
      {"measurement": "Population Hoechst High Intensity Objects (%)", "setting": "Fibroblast; [6]", "result": 39, "unit": "%"},
      {"measurement": "Population Mitochondria Different-Phenotype (%)", "setting": "Fibroblast; [6]", "result": 11, "unit": "%"},
      {"measurement": "Population Mitotic Cells (%)", "setting": "Fibroblast; [6]", "result": 36, "unit": "%"},
      {"measurement": "Population Normal (%)", "setting": "Fibroblast; [6]", "result": 60, "unit": "%"},
      {"measurement": "Population Pyknosed Nuclei (%)", "setting": "Fibroblast; [6]", "result": 14, "unit": "%"},
      {"measurement": "Population Tubulin-Different-Phenotype (%)", "setting": "Fibroblast; [6]", "result": 47, "unit": "%"},
      {"measurement": "Total Cell Count", "setting": "Fibroblast; [6]", "result": 128},
      {"measurement": "Population Apoptotic (%)", "setting": "Fibroblast; [7]", "result": 52, "unit": "%"},
      {"measurement": "Population Fragmented Nuclei (%)", "setting": "Fibroblast; [7]", "result": 19, "unit": "%"},
      {"measurement": "Population Healthy Nuclei (%)", "setting": "Fibroblast; [7]", "result": 65, "unit": "%"},
      {"measurement": "Population Hoechst High Intensity Objects (%)", "setting": "Fibroblast; [7]", "result": 15, "unit": "%"},
      {"measurement": "Population Mitochondria Different-Phenotype (%)", "setting": "Fibroblast; [7]", "result": 2, "unit": "%"},
      {"measurement": "Population Mitotic Cells (%)", "setting": "Fibroblast; [7]", "result": 48, "unit": "%"},
      {"measurement": "Population Normal (%)", "setting": "Fibroblast; [7]", "result": 84, "unit": "%"},
      {"measurement": "Population Pyknosed Nuclei (%)", "setting": "Fibroblast; [7]", "result": 15, "unit": "%"},
      {"measurement": "Population Tubulin-Different-Phenotype (%)", "setting": "Fibroblast; [7]", "result": 3, "unit": "%"},
      {"measurement": "Total Cell Count", "setting": "Fibroblast; [7]", "result": 192},
      {"measurement": "Population Apoptotic (%)", "setting": "Fibroblast; [8]", "result": 28, "unit": "%"},
      {"measurement": "Population Fragmented Nuclei (%)", "setting": "Fibroblast; [8]", "result": 45, "unit": "%"},
      {"measurement": "Population Healthy Nuclei (%)", "setting": "Fibroblast; [8]", "result": 41, "unit": "%"},
      {"measurement": "Population Hoechst High Intensity Objects (%)", "setting": "Fibroblast; [8]", "result": 36, "unit": "%"},
      {"measurement": "Population Mitochondria Different-Phenotype (%)", "setting": "Fibroblast; [8]", "result": 4, "unit": "%"},
      {"measurement": "Population Mitotic Cells (%)", "setting": "Fibroblast; [8]", "result": 71, "unit": "%"},
      {"measurement": "Population Normal (%)", "setting": "Fibroblast; [8]", "result": 63, "unit": "%"},
      {"measurement": "Population Pyknosed Nuclei (%)", "setting": "Fibroblast; [8]", "result": 13, "unit": "%"},
      {"measurement": "Population Tubulin-Different-Phenotype (%)", "setting": "Fibroblast; [8]", "result": 0, "unit": "%"},
      {"measurement": "Total Cell Count", "setting": "Fibroblast; [8]", "result": 80},
      {"measurement": "Growth Rate", "setting": "HEK-293T; 6 h, replicate number 1, timepoint 6 hours", "result": 0},
      {"measurement": "Growth Rate", "setting": "HEK-293T; 12 h, replicate number 1, timepoint 12 hours", "result": 0},
      {"measurement": "Growth Rate", "setting": "HEK-293T; [9]", "result": 0},
      {"measurement": "Growth Rate", "setting": "HEK-293T; [10]", "result": 0},
      {"measurement": "Growth Rate", "setting": "U2OS; 0 h, replicate number 2, timepoint 0 hours", "result": 0},
      {"measurement": "Growth Rate", "setting": "U2OS; [9]", "result": 1},
      {"measurement": "Growth Rate", "setting": "U2OS; [10]", "result": 1}
    ]}
  ]
}
